{
  "source": "paper PMC8848307",
  "about": "(Journal of medicinal chemistry, 2019)",
  "key": {"STAT3 protein [1]": {"molecular_target": "T1, STAT3 protein (Homo sapiens, UniProt P40763)", "T1 sequence (P40763 whole entry)": "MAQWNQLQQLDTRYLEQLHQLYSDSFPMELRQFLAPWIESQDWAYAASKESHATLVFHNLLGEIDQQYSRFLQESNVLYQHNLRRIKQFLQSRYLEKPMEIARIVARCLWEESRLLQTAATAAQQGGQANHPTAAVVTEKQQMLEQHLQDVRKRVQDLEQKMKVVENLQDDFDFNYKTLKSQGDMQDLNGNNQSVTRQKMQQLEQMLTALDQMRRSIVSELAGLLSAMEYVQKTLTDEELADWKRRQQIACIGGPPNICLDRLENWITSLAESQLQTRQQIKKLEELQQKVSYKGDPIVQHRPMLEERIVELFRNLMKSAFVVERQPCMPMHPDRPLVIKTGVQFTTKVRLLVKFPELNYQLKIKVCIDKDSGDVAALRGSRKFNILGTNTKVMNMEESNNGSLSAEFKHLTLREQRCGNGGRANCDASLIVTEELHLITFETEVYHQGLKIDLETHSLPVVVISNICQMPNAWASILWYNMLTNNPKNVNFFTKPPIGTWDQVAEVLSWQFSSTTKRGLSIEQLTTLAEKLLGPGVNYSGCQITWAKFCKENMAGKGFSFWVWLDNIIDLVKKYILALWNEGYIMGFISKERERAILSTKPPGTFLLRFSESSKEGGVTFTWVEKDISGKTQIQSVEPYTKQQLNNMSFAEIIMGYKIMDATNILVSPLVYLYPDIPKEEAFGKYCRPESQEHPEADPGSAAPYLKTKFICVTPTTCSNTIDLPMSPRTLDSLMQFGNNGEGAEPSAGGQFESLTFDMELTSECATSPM", "assay": "Western blotting of STAT3 degradation in Molm-16 cells", "type": "cell-based", "details": "for degradation of total STAT3 and pSTAT3^Y705 proteins: Molm-16, concentrations up to 10 μM"}, "STAT3 protein [2]": {"molecular_target": "T1, STAT3 protein", "assay": "Western blotting of STAT3 degradation in SU-DHL-1 cells", "type": "cell-based", "details": "SU-DHL-1, concentrations up to 10 μM"}, "SU-DHL-1 cell line": {"test_system": "SU-DHL-1 cell line", "assay": "Cell growth assay", "type": "cell-based", "details": "SU-DHL-1, up to 10 μM"}, "[3]": {"test_system": "STAT1, STAT2, STAT4, STAT5A/B, and STAT6 proteins", "assay": "Western blotting analysis of other STAT proteins in Molm-16 and SU-DHL-1 cells", "type": "cell-based", "details": "10 μM; Molm-16 4 h, SU-DHL-1 18 h", "in_short": "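Molm-16 cells were treated for 4 h and SU-DHL-1 cells for 18 h, with test compound at 0.01–10 μM and control compounds at 10 μM. Cells were lysed and run on SDS–PAGE, then transferred to PVDF and blocked 1 h in 5% blocker in TBST. Blots were probed with primary then secondary antibodies against STAT family members and developed by chemiluminescence.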"}, "Molm-16 cell line": {"test_system": "Molm-16 cell line", "assay": "Cell growth assay", "type": "cell-based", "details": "for activity in inhibition of cell growth: Molm-16"}, "STAT3 protein [4]": {"molecular_target": "STAT3 protein (Mus musculus, UniProt P42227)", "sequence (P42227 whole entry)": "as the sequence (P40763 whole entry) above, with E760D counted along it", "assay": "Pharmacodynamics in native mouse spleen tissue", "type": "in vivo", "details": "single intravenous dose, 25 mg/kg, CD-1 mice", "in_short": "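Female CD-1 mice received a single intravenous dose of test compound or vehicle (10% PEG400 + 90% PBS). Mice were euthanized at set time points and spleens harvested. Native spleen lysates were immunoblotted for STAT3.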"}, "[5]": {"molecular_target": "human recombinant STAT3 SH2 protein (Homo sapiens, UniProt P40763)", "sequence (P40763 127-688)": "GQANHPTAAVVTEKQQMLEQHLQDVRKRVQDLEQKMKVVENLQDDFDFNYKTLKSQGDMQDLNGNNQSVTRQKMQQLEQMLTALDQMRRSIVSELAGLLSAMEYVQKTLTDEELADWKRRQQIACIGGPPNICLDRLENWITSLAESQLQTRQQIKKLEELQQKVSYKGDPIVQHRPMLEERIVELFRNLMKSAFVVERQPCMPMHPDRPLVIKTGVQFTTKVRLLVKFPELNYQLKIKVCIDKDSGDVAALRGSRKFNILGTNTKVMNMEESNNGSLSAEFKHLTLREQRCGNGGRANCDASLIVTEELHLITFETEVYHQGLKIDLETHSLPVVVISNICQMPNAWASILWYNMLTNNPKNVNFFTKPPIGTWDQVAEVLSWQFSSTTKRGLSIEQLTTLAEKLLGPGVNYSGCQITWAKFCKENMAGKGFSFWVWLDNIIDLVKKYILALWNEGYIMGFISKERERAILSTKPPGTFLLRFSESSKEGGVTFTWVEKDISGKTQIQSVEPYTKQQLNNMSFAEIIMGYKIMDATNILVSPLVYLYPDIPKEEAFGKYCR", "assay": "Fluorescence polarization", "type": "binding", "details": "for times less potent than SI-109 in binding to STAT3: ratio of binding affinities vs SI-109"}},
  "data": [
    {"compound": "CC(=O)N1CC[C@H]2CC[C@@H](C(=O)N[C@@H](CCC(N)=O)C(=O)NC(c3ccccc3)c3ccccc3)N2C(=O)[C@@H](NC(=O)c2cc3cc(C(F)(F)P(=O)(O)O)ccc3[nH]2)C1", "note": "[SI-109, ((2-(((5S,8S,10aR)-3-Acetyl-8-(((S)-5-amino-1-(benzhydrylamino)-1,5-dioxopentan-2-yl)carbamoyl)-6-oxodecahydropyrrolo[1,2-a][1,5]diazocin-5-yl)carbamoyl)-1H-indol-5-yl)difluoromethyl)phosphonic Acid]", "values": [
      {"measurement": "effect on the level of total STAT3 protein", "setting": "STAT3 protein [1]; Molm-16, 4 h, concentrations up to 1 μM", "value": "no effect"},
      {"measurement": "effect on the level of pSTAT3^Y705 protein", "setting": "STAT3 protein [1]; Molm-16, 4 h, up to / at 1 μM", "value": "only modestly decreases"},
      {"measurement": "effect on the levels of STAT3 and pSTAT3^Y705", "setting": "STAT3 protein [2]", "value": "no effect"},
      {"measurement": "effect on cell viability", "setting": "SU-DHL-1 cell line", "value": "no effect"},
      {"measurement": "effect on the levels of any STAT protein", "setting": "[3]", "value": "no effect"}
    ]},
    {"compound": "NC(=O)CC[C@H](NC(=O)[C@@H]1CC[C@@H]2CCN(C(=O)CCCCCC#Cc3cccc4c3CN(C3CCC(=O)NC3=O)C4=O)C[C@H](NC(=O)c3cc4cc(CP(=O)(O)O)ccc4[nH]3)C(=O)N21)C(=O)NC(c1ccccc1)c1ccccc1", "note": "(stereo partly drawn) [Compound 33, ((2-(((5S,8S,10aR)-8-(((S)-5-Amino-1-(benzhydrylamino)-1,5-dioxopentan-2-yl)carbamoyl)-3-(8-(2-(2,6-dioxopiperidin-3-yl)-1-oxoisoindolin-4-yl)oct-7-ynoyl)-6-oxodecahydropyrrolo-[1,2-a][1,5]diazocin-5-yl)carbamoyl)-1H-indol-5-yl)methyl)-phosphonic Acid]", "values": [
      {"measurement": "degradation of total STAT3 and pSTAT3^Y705 proteins", "setting": "STAT3 protein [1]", "value": "fail to degrade"},
      {"measurement": "activity in inhibition of cell growth", "setting": "Molm-16 cell line", "value": "very weak activity"}
    ]},
    {"compound": "NC(=O)CC[C@H](NC(=O)[C@@H]1CC[C@@H]2CCN(C(=O)NCCCCC#Cc3cccc4c3CN(C3CCC(=O)NC3=O)C4=O)C[C@H](NC(=O)c3cc4cc(C(F)(F)P(=O)(O)O)ccc4[nH]3)C(=O)N21)C(=O)NC(c1ccccc1)c1ccccc1", "note": "(stereo partly drawn) [Compound 19, ((2-(((5S,8S,10aR)-8-(((S)-5-Amino-1-(benzhydrylamino)-1,5-dioxopentan-2-yl)carbamoyl)-3-((6-(2-(2,6-dioxopiperidin-3-yl)-1-oxoisoindolin-4-yl)hex-5-yn-1-yl)carbamoyl)-6-oxodecahydropyrrolo[1,2-a][1,5]diazocin-5-yl)carbamoyl)-1H-indol-5-yl)difluoromethyl)phosphonic Acid]", "values": [
      {"measurement": "persistence of STAT3 reduction in spleen", "setting": "STAT3 protein [4]", "value": "more than 48 h"},
      {"measurement": "reducing STAT3 protein in native mouse spleen tissue", "setting": "STAT3 protein [4]", "value": "very effective"}
    ]},
    {"compound": "CC(=O)N1CC[C@H]2CC[C@@H](C(=O)N[C@@H](CCC(N)=O)C(=O)NC(c3ccccc3)c3ccccc3)N2C(=O)[C@@H](NC(=O)c2cc3cc(CP(=O)(O)O)ccc3[nH]2)C1", "note": "[Compound 10, ((2-(((5S,8S,10aR)-3-Acetyl-8-(((S)-5-amino-1-(benzhydrylamino)-1,5-dioxopentan-2-yl)carbamoyl)-6-oxodecahydropyrrolo[1,2-a][1,5]diazocin-5-yl)carbamoyl)-1 H-indol-5-yl)methyl)phosphonic Acid]", "values": [
      {"measurement": "times less potent than SI-109 in binding to STAT3", "setting": "[5]", "value": 14, "unit": "times"}
    ]},
    {"compound": "CC(=O)N1CC[C@H]2CC[C@@H](C(=O)N[C@@H](CCC(N)=O)C(=O)NC(c3ccccc3)c3ccccc3)N2C(=O)[C@@H](NC(=O)/C=C(\\C)c2ccc(C(F)(F)P(=O)(O)O)cc2)C1", "note": "[Compound 11, ((4-((E)-4-(((5S,8S,10aR)-3-Acetyl-8-(((S)-5-amino-1-(benzhydrylamino)-1,5-dioxopentan-2-yl)carbamoyl)-6-oxodecahydropyrrolo[1,2-a][1,5]diazocin-5-yl)amino)-4-oxobut-2-en-2-yl)phenyl)difluoromethyl)phosphonic Acid]", "values": [
      {"measurement": "times less potent than SI-109 in binding to STAT3", "setting": "[5]", "value": "> 10", "unit": "times"}
    ]},
    {"compound": "CC(=O)N1CC[C@H]2CC[C@@H](C(=O)N[C@@H](CCC(N)=O)C(=O)NC(c3ccccc3)c3ccccc3)N2C(=O)[C@@H](NC(=O)c2cc3cc(OP(=O)(O)O)ccc3[nH]2)C1", "note": "[Compound 9, 2-(((5S,8S,10aR)-3-Acetyl-8-(((S)-5-amino-1-(benzhydrylamino)-1,5-dioxopentan-2-yl)carbamoyl)-6-oxodecahydropyrrolo[1,2-a][1,5]diazocin-5-yl)carbamoyl)-1H-indol-5-yl Dihydrogen Phosphate]", "values": [
      {"measurement": "times less potent than SI-109 in binding to STAT3", "setting": "[5]", "value": 2, "unit": "times"}
    ]},
    {"compound": "NC(=O)CC[C@H](NC(=O)[C@@H]1CC[C@@H]2CCCC[C@H](NC(=O)c3cc4cc(C(F)(F)P(=O)(O)O)ccc4[nH]3)C(=O)N21)C(=O)NCc1ccccc1", "note": "[Compound 4, (2-((3S,6S)-3-((S)-5-Amino-1-(benzylamino)-1,5-dioxopentan-2-ylcarbamoyl)-5-oxodecahydropyrrolo[1,2-a]azocin-6-ylcarbamoyl)-1H-indol-5-yl)difluoromethylphosphonic Acid]", "values": [
      {"measurement": "times more potent than 3 in binding to STAT3", "setting": "[5]; ratio of Ki vs compound 3", "value": "> 100", "unit": "times"}
    ]},
    {"compound": "CN1C(=O)CCC(N2Cc3c(C#CCCCCCC(=O)N4CC[C@H]5CC[C@@H](C(=O)N[C@@H](CCC(N)=O)C(=O)NC(c6ccccc6)c6ccccc6)N5C(=O)[C@@H](NC(=O)c5cc6cc(C(F)(F)P(=O)(O)O)ccc6[nH]5)C4)cccc3C2=O)C1=O", "note": "(stereo partly drawn) [SD-36Me, ((2-(((5S,8S,10aR)-8-(((S)-5-Amino-1-(benzhydrylamino)-1,5-dioxopentan-2-yl)carbamoyl)-3-(8-(2-(1-methyl-2,6-dioxopi-peridin-3-yl)-1-oxoisoindolin-4-yl)oct-7-ynoyl)-6-oxodecahydropyrrolo[1,2-a][1,5]diazocin-5-yl)carbamoyl)-1H-indol-5-yl)difluoromethyl)phosphonic Acid]", "values": [
      {"measurement": "degradation of total STAT3 and pSTAT3^Y705 proteins", "setting": "STAT3 protein [1]", "value": "completely ineffective"},
      {"measurement": "effect on the levels of STAT3 and pSTAT3^Y705", "setting": "STAT3 protein [2]", "value": "no effect"},
      {"measurement": "times less potent than SD-36 in cell growth inhibition", "setting": "Molm-16 cell line; Molm-16, ratio of IC50", "value": 400, "unit": "times"},
      {"measurement": "effect on cell viability", "setting": "SU-DHL-1 cell line", "value": "no effect"},
      {"measurement": "effect on the levels of any STAT protein", "setting": "[3]", "value": "no effect"}
    ]},
    {"compound": "NC(=O)CC[C@H](NC(=O)[C@@H]1CC[C@@H]2CCN(C(=O)CCCCCC#Cc3cccc4c3CN(C3CCC(=O)NC3=O)C4=O)C[C@H](NC(=O)c3cc4cc(OP(=O)(O)O)ccc4[nH]3)C(=O)N21)C(=O)NC(c1ccccc1)c1ccccc1", "note": "(stereo partly drawn) [Compound 32, 2-(((5S,8S,10aR)-8-(((S)-5-Amino-1-(benzhydrylamino)-1,5-dioxopentan-2-yl)carbamoyl)-3-(8-(2-(2,6-dioxopiperidin-3-yl)-1-oxoisoindolin-4-yl)oct-7-ynoyl)-6-oxodecahydropyrrolo-[1,2-a][1,5]diazocin-5-yl)carbamoyl)-1H-indol-5-yl Dihydrogen Phosphate]", "values": [
      {"measurement": "degradation of total STAT3 and pSTAT3^Y705 proteins", "setting": "STAT3 protein [1]", "value": "fail to degrade"},
      {"measurement": "activity in inhibition of cell growth", "setting": "Molm-16 cell line", "value": "very weak activity"}
    ]},
    {"compound": "NC(=O)CC[C@H](NC(=O)[C@@H]1CC[C@@H]2CCCC[C@H](NC(=O)c3cc4cc(CP(=O)(O)O)ccc4[nH]3)C(=O)N21)C(=O)NCc1ccccc1", "note": "[Compound 3, (2-((3S,6S)-3-((S)-5-Amino-1-(benzylamino)-1,5-dioxopentan-2-ylcarbamoyl)-5-oxodecahydropyrrolo[1,2-a]azocin-6-ylcarbamoyl)-1H-indol-5-yl)methylphosphonic Acid]", "values": [
      {"measurement": "times weaker than 2 in binding to STAT3", "setting": "[5]; ratio of Ki vs compound 2", "value": 30, "unit": "times"}
    ]}
  ]
}
